In publication PMC7611355 (Bioconjugate chemistry, 2020):

Experiments:
[1] = Ex vivo biodistribution by gamma counting; format: in vivo, BALB/c mice; settings: 120 min postinjection
Summary of the method: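 Female BALB/c mice (6-8 weeks, 17-20 g; 5 per tracer) were anaesthetised with isoflurane (2-3% in oxygen) and the radiotracer (100 ± 15 µL, 2.2-16.2 MBq) was injected via a tail-vein cannula. After a 1 h PET scan the mice recovered and were culled at 2 h postinjection. Organs were harvested, weighed and gamma-counted against standards prepared from the injected material, giving %ID/g.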

[2] = In vitro calcium mineral binding: mean across non-HAp calcium minerals; settings: saline, room temperature, 1 h
Summary of the method: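 Each calcium salt (carbonate, dibasic phosphate, pyrophosphate, β-tricalcium phosphate, oxalate; 1 mg) was suspended in saline (1 mL). Radiotracer (~700 kBq) was added and shaken for 1 h at room temperature. After centrifuging at 9677 g for 5 min, supernatant and pellet activities were counted separately.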

[3] = In vitro calcium mineral binding: hydroxyapatite
Summary of the method: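 Hydroxyapatite (1 mg) was suspended in saline (1 mL). For blocking, the suspension was preincubated overnight with unlabelled agent: pamidronate (27.9 mg, 100 µmol), alendronate or sodium fluoride, matched to each tracer. Radiotracer (~700 kBq) was added and shaken for 1 h at room temperature. After centrifuging at 9677 g for 5 min, supernatant and pellet activities were counted.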

[4] = Dynamic PET-CT imaging, ROI pharmacokinetics in healthy mice; format: in vivo, BALB/c mice
[5] = cited from earlier work
[6] = Shelf life at room temperature; format: physicochemical; settings: solid; measured by NMR, MS, and elemental analysis

shelf life at room temperature [6] | Compound | femur uptake [1] [%ID/g] | mean binding across non-HAp minerals [2] [%] | mean binding to HAp ([3]; saline, room temperature, 1 h, non-blocked) [%] | mean blocked binding to HAp ([3]; salt preincubated with excess unlabeled BP or fluoride) [%] | area under the curve from 3-59 min (AUC3-59) ([4]; heart ROI as proxy for blood) [%ID min mL^-1] | knee uptake (ROI image analysis) ([4]; mice, i.v., at 60 min postinjection) [%ID mL^-1] | pKa (amine) [5]
 | [18F-].[Na+] [[^18F]NaF] | 47.1 ± 8.3 | 8.4 ± 4.6 | 88.4 ± 4.6 | 2.2 ± 0.2 | 122.3 ± 5.1 | 54.5 ± 5.1 | 
at least 4485 days | NCCC(O)(P(=O)(O)O)P(=O)(O)O [Pamidronate, pamidronate disodium dihydrate] |  |  |  |  |  |  | 10.40-13.06
